Published values from different studies.
Each line is one published result; the experiments were not run side by side. pEC50, pIC50: −log10 of the molar value.
Observed: cell growth or viability

For `C=C(NC(=O)C(=C)NC(=O)c1csc(C2=N[C@@H]3c4csc(n4)[C@H]4NC(=O)c5csc(n5)[C@H]([C@](C)(O)[C@@H](C)O)NC(=O)[C@H]5CSC(=N5)/C(=C/C)NC(=O)[C@H]([C@@H](C)O)NC(=O)c5csc(n5)[C@]3(CC2)NC(=O)[C@H](C)NC(=O)C(=C)NC(=O)[C@H](C)NC(=O)[C@H]([C@@H](C)CC)N[C@@H]2C=Cc3c([C@H](C)O)cc(nc3[C@H]2O)C(=O)O[C@@H]4C)n1)C(N)=O`, the pEC50 was 5.92 (ES-2).
`COc1ccc(-c2nn(-c3ccccc3)cc2C=Nc2c(N)nc(S)nc2O)cc1` gave a CC50 of less than 20 µM (CCRF-CEM; 48 h).
For `COc1cccc2c1C(=O)c1c(O)c3c(c(O)c1C2=O)C[C@@](O)(C(=O)CO)C[C@@H]3O[C@H]1C[C@H](N)[C@H](O)[C@H](C)O1`, the pIC50 was 8.33 (RKO; 96 h).
`C[C@H](Nc1ccc2c(c1)OCCn1cc(N3C(=O)OC[C@H]3C(F)F)nc1-2)C(N)=O` gave a pEC50 of 7.81 (HCC202; ATP luminescence; 5 days).
With `Nc1nc(S)nc(O)c1N=Cc1cn(-c2ccccc2)nc1-c1ccccc1` the CC50 was less than 20 µM (CCRF-CEM; 48 h).
`CC(=O)ON=C1C=CC(=C(C#N)c2ccccc2)C=C1` gave an IC50 of 27.4 µg/mL (HDF-1; MTT; 24 h).
The pIC50 of `CN1CCC(NC2CCc3[nH]c4c(C(N)=O)ccc(-c5ccccc5Cl)c4c3C2)CC1` (stereo not drawn) is reported as 9.77 (RKO; 96 h).
For `O=C(N[C@@H](CSCc1nc2cc([N+](=O)[O-])ccc2[nH]1)C(=O)NO)c1ccccc1`, the pIC50 was greater than 3.30 (HCC4006; MTT; 48 h).
`Nc1nc(S)nc(O)c1N=Cc1cn(-c2ccccc2)nc1-c1ccc([N+](=O)[O-])cc1` gave a CC50 of greater than 40 µM (CCRF-CEM; 48 h).
`Cc1nc(Nc2ncc(C(=O)Nc3c(C)cccc3Cl)s2)cc(N2CC[C@H](O)C2)n1` gave an inhibition of 14% (CCRF-CEM; ATP luminescence; 10 µM, 72 h).
For `Nc1nc(S)nc(O)c1N=Cc1cn(-c2ccccc2)nc1-c1ccc(Cl)cc1`, the CC50 was 15.1 µM (CCRF-CEM; 24 h).
The pIC50 of `O=C(N[C@@H](CSCc1ccc([N+](=O)[O-])cc1)C(=O)NO)c1ccccc1` is reported as 5.00 (HCC4006; MTT; 48 h).
